{"data": "Measured values pooled from the literature", "target": "Tyrosine-protein kinase ITK/TSK (ITK, Homo sapiens, UniProt Q08881)", "Sequence (Q08881 1-620, as in one of the studies)": "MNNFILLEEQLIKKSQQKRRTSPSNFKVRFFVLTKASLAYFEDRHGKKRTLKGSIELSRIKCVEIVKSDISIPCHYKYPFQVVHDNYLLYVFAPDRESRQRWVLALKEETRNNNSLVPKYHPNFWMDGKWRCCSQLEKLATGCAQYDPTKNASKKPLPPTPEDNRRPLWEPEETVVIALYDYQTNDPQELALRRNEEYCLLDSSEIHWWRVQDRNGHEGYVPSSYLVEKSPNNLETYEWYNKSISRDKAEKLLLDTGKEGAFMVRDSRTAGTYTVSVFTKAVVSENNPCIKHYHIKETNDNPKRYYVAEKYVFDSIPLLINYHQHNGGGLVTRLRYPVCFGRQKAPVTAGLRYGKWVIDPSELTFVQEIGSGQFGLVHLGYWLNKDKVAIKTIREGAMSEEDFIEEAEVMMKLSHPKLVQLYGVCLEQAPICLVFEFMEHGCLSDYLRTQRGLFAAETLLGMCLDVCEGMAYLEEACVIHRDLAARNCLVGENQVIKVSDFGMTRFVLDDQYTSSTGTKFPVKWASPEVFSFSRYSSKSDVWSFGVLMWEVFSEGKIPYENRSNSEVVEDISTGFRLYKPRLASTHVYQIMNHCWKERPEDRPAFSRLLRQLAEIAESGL", "note": "Compare with care: the assays were run in different laboratories."}
{"Compound": "N#CCCc1ccc2c(c1)-c1[nH]c3ccc([N+](=O)[O-])cc3c1CC(=O)N2", "test": "cell-free assay", "setting": "0.5 µM", "quantity": "remaining signal", "value": "99.9%"}
{"Compound": "COc1cc2nccc(Oc3ccc(NC(=O)c4c5n(n(-c6ccc(F)cc6)c4=O)CCCC5)cc3)c2cc1OC", "test": "enzyme activity, inhibitor", "setting": "0.1 µM", "quantity": "inhibition", "value": "9%"}
{"Compound": "CC1=C(C#N)[C@@H](c2ccc3[nH]nc(C)c3c2)C(C#N)=C(c2ccc(Cl)cc2)N1", "test": "cell-free assay, competition with immobilised ligand", "setting": "1 µM", "quantity": "remaining binding", "value": "97.2%"}
{"Compound": "COc1cc2nccc(Oc3ccc(NC(=S)NC(=O)c4ccccc4C)cc3)c2cc1OC", "test": "enzyme activity, inhibitor", "setting": "0.5 µM", "quantity": "remaining activity", "value": "80.6%"}
{"Compound": "CN(C)C1CCN(CC#Cc2nn(C3CCCC3)c3nc(NCc4ccccc4)ncc23)C1 (stereo not shown)", "test": "enzyme activity, inhibitor, FRET", "setting": "10 µM", "quantity": "inhibition", "value": "15%"}
{"Compound": "COc1ccc(C(=O)Nc2sc3c(c2C(N)=O)CCCC3)cc1OC", "test": "enzyme activity, inhibitor", "setting": "0.5 µM", "quantity": "remaining activity", "value": "99.6%"}
{"Compound": "O=S(=O)(NC1CCC(c2cc(F)ccc2F)(S(=O)(=O)c2ccc(Cl)cc2)CC1)C(F)(F)F (stereo not shown)", "test": "cell-free assay, competition with immobilised ligand", "setting": "1 µM", "quantity": "remaining binding", "value": "97%"}
{"Compound": "Cc1sc(C(=O)NC2COC2)cc1-n1cc(NC(=O)Nc2c(F)cccc2Cl)cn1", "test": "enzyme activity, inhibitor", "setting": "10 µM", "quantity": "remaining activity", "value": "94.4%"}
{"Compound": "CC(C)(C)c1nc(-c2cccc(NS(=O)(=O)c3c(F)cccc3F)c2F)c(-c2ccnc(N)n2)s1", "test": "enzyme activity, inhibitor, radiometric", "setting": "1 µM", "quantity": "remaining activity", "value": "109%"}
{"Compound": "COc1cc2c(N3CCN(C(=O)Nc4ccc(OC(C)C)cc4)CC3)ncnc2cc1OCCCN1CCCCC1", "test": "cell-free assay", "setting": "0.5 µM", "quantity": "remaining signal", "value": "99%"}
{"Compound": "COc1cc(C)c(Sc2cnc(NC(=O)c3ccc(N4CCN(CCCCCCCNC(=O)COc5cccc6c5C(=O)N(C5CCC(=O)NC5=O)C6=O)CC4)cc3)s2)cc1C(=O)N1CCN(C(C)=O)CC1 (stereo not shown)", "test": "binding", "setting": "1 µM", "quantity": "inhibition", "value": "> 90%"}
{"Compound": "CCN(CC)CCNC(=O)c1c(C)[nH]c(/C=C2\\C(=O)Nc3ccc(F)cc32)c1C", "test": "enzyme activity, inhibitor", "setting": "10 µM", "quantity": "inhibition", "value": "93%"}
{"Compound": "Cc1cc(NC(=O)c2cccc3cc(-c4cccc5[nH]nc(N)c45)ccc23)ccc1F", "test": "enzyme activity, inhibitor", "setting": "0.1 µM", "quantity": "activity vs control", "value": "104%"}
{"Compound": "CCc1ccccc1C(=O)Nc1n[nH]c2c(C)c(F)c(C3C(C#N)=C(C)N(C)C(C)=C3C#N)cc12", "test": "cell-free assay, competition with immobilised ligand", "setting": "1 µM", "quantity": "remaining binding", "value": "86%"}
{"Compound": "Nc1ncnc2occ(-c3ccc(NC(=O)Nc4cc(C(F)(F)F)ccc4F)cc3)c12", "test": "cell-free assay", "setting": "20 µM", "quantity": "remaining signal", "value": "12%"}
{"Compound": "CO[C@@H](C)c1c(Nc2ccc([C@H](N(C)C(=O)C3CCS(=O)(=O)CC3)C(F)(F)F)cc2)cnc2cc(Cl)nn12", "test": "cell-free assay, competition with immobilised ligand", "setting": "1 µM", "quantity": "remaining binding", "value": "88%"}
{"Compound": "COc1cc(Cl)c(C(=O)N[C@@H](CN[C@H]2CC[C@@H](N)CC2)Cc2ccc(C#N)cc2)cc1-c1ccc(CN[C@H](C)c2ccc(C)cc2)o1", "test": "enzyme activity, inhibitor", "setting": "1 µM", "quantity": "remaining activity", "value": "104%"}
{"Compound": "O=C(Nc1cccnn1)N1CCC(=Cc2cccc(Oc3ccc(C(F)(F)F)cn3)c2)CC1", "test": "cell-free assay, competition with immobilised ligand", "setting": "1 µM", "quantity": "remaining binding", "value": "100%"}
{"Compound": "COc1cc2ncnc(Nc3ccc(Oc4ccccc4)cc3C)c2cc1OC", "test": "enzyme activity, inhibitor", "setting": "1 µM", "quantity": "inhibition", "value": "3%"}
{"Compound": "O=C1NC(=O)c2cc(Nc3ccc(F)cc3)c(Nc3ccc(F)cc3)cc21", "test": "cell-free assay", "setting": "0.5 µM", "quantity": "remaining signal", "value": "87.3%"}
{"Compound": "CC(C)(O)[C@H]1CC[C@H](Nc2ccc3ncc(-c4cccc(C(F)(F)F)c4)n3n2)CC1", "test": "enzyme activity, inhibitor", "setting": "1 µM", "quantity": "remaining activity", "value": "88.8%"}
{"Compound": "C[C@@H]1CN(c2cc(-c3n[nH]c4ccc(OC5(C)CC5)cc34)ncn2)C[C@H](C)O1", "test": "cell-free assay, competition with immobilised ligand", "setting": "0.1 µM", "quantity": "remaining binding", "value": "87%"}
{"Compound": "O=C(Nc1cnn(-c2csc(C(=O)NC3COC3)c2)c1)Nc1ccccc1Cl", "test": "enzyme activity, inhibitor", "setting": "5 µM", "quantity": "remaining activity", "value": "107%"}
{"Compound": "Cc1ccc(C(=O)Nc2ccc(CN3CCN(C)CC3)c(C(F)(F)F)c2)cc1C#Cc1cnc2cccnn12", "test": "enzyme activity", "setting": "23.5 nM", "quantity": "remaining activity", "value": "82%"}
{"Compound": "CC(=O)N1CCC(c2ccc(C(=O)NC(=N)N)cc2C(F)(F)F)CC1", "test": "cell-free assay, competition with immobilised ligand", "setting": "1 µM", "quantity": "remaining binding", "value": "100%"}
{"Compound": "c1nc2c(Nc3ccc4c(c3)OCCO4)nc(Nc3ccc4c(c3)OCCO4)nc2[nH]1", "test": "enzyme activity, inhibitor", "setting": "10 µM", "quantity": "activity vs control", "value": "5.1%"}
{"Compound": "CCC(=O)N[C@H]1CC[C@@H](C(=O)N(C)c2ccc(-c3nc4ccccc4o3)cc2)C1", "test": "cell-free assay, competition with immobilised ligand", "setting": "1 µM", "quantity": "remaining binding", "value": "100%"}
{"Compound": "CNC(=O)c1cc(Oc2ccc(NC(=O)Nc3ccc(Cl)c(C(F)(F)F)c3)cc2)ccn1", "test": "enzyme activity, inhibitor", "setting": "10 µM", "quantity": "inhibition", "value": "32%"}
